The values below come from ChEMBL document CHEMBL3526089, “Selective mechanism-based inactivation of CYP3A4 by CYP3cide (PF-04981517) and its utility as an in vitro tool for delineating the relative roles of CYP3A4 versus CYP3A5 in the metabolism of drugs” (Drug Metab Dispos, 2012).

One series has as its target Cytochrome P450 2C8 (Homo sapiens, UniProt P10632). Put plainly: Reversible inhibition of human CYP2C8 paclitaxel 6alpha-hydroxylase activity. The series is classed as ADME. Put shortly: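 Reversible IC50 with pooled HLM or recombinant CYP3A7 (with POR and b5), protein 0.010–0.10 mg/ml depending on isoform. Probe substrate at its experimentally derived KM. Metabolite formation measured by LC/MS/MS. IC50 determinations run in duplicate.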

For series [1], the target named is T1, CYP3A5 (Homo sapiens, UniProt P20815). Put plainly: Time dependent inhibition of testosterone 6beta-hydroxylase activity of human recombinant CYP3A5 in presence of human P450 oxidoreductase and b5 assessed as decrease in enzyme activity at 2 uM preincubated for 30 mins by IC25-shift assay. The series is classed as ADME. As to conditions: recombinant CYP3A5 with human P450 oxidoreductase and b5, probe testosterone (6beta-hydroxylation). A digest of the protocol:
(§1)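 IC25-shift assay. Pooled HLMs or recombinant CYP3A4/3A5/3A7 were preincubated 30 min at 37°C with CYP3cide, with or without NADPH (1.3 mM) (N=2). Mixture diluted 10-fold into probe substrate (~KM) at 37°C. Metabolites analysed by LC/MS/MS. Readout: % decrease in activity vs control.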

A short description of series [2]: Fraction unbound in human liver microsomes at 0.8 mg/ml. The series is classed as ADME. In general terms: Liver microsomes are vesicles of endoplasmic reticulum, rich in cytochrome P450 enzymes.
The target of series [3] is T2, Cytochrome P450 3A5 (Homo sapiens, UniProt P20815). The experiment in a line: Reversible inhibition of testosterone 6beta-hydroxylase activity of human recombinant CYP3A5 in presence of human P450 oxidoreductase and b5. The series is classed as ADME. Put shortly: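 Recombinant CYP3A5 expressed in baculovirus, with P450 oxidoreductase and cytochrome b5 (P450:POR:b5 1:13:7). Enzyme at 0.010 mg/ml for midazolam 1'-hydroxylase and 0.020 mg/ml for testosterone 6β-hydroxylase. Each substrate at its experimentally derived KM. IC50 determined in duplicate.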
Target sequence in this assay (P20815 whole entry): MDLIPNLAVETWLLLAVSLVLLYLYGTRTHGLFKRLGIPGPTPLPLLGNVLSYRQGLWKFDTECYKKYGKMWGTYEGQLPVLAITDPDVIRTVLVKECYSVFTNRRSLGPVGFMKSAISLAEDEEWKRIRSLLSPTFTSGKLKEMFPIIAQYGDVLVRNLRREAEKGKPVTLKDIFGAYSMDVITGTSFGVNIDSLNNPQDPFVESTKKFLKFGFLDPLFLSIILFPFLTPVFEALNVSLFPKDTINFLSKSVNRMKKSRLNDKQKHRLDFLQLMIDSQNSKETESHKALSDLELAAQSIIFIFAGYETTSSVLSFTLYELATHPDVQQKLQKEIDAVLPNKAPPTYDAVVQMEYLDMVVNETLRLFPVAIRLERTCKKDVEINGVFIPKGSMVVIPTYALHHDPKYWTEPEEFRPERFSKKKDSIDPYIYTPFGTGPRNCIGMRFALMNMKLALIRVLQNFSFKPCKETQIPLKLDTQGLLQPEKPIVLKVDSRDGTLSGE

The next series deals with CYP2D6 (Homo sapiens, UniProt P10635). Put plainly: Time dependent inhibition of human CYP2D6 dextromethorphan O-demethylase activity assessed as decrease in enzyme activity at 100 uM preincubated for 30 mins by IC25-shift assay. The series is classed as ADME. To be noted: probe dextromethorphan (O-demethylation). Put shortly:
as §1

In the next series the target is CYP3A (Homo sapiens, UniProt P08684+P20815+P24462+Q9HB55). Put plainly: Time dependent inhibition of human CYP3A midazolam 1'-hydroxylase activity assessed as decrease in enzyme activity at 1 uM preincubated for 30 mins by IC25-shift assay. Type of series: ADME. To be noted: probe midazolam (1'-hydroxylation). Put shortly: as §1
In another series the test system is CYP3A5*1/*3. The experiment in a line: Time dependent inhibition of CYP3A5*1/*3 in human liver microsomes assessed as midazolam 1'-hydroxylase activity at 0.56 uM after 10 mins by dilution method. Type of series: ADME. As to conditions: human liver microsomes (CYP3A5*1/*3 genotype), probe midazolam (1'-hydroxylation).
In the next series the target is CYP3A7 (Homo sapiens, UniProt P24462). The experiment in a line: Time dependent inhibition of midazolam 1'-hydroxylase activity of human recombinant CYP3A7 harboring human P450 oxidoreductase and b5 assessed as decrease in enzyme activity at 100 uM preincubated for 30 mins by IC25-shift assay. As to conditions: recombinant CYP3A7 with human P450 oxidoreductase and b5, probe midazolam (1'-hydroxylation). Type of series: ADME. A digest of the protocol:
as §1

Series [4] addresses T2, Cytochrome P450 3A5. Put plainly: Drug metabolism assessed as human recombinant CYP3A5 in presence of human P450 oxidoreductase and b5-mediated 1-((3S)-1-(1-methyl-3-(1-methyl-5-p-tolyl-1H-pyrazol-4-yl)-1H-pyrazolo[3,4-d]pyrimidin-4-yl)pyrrolidin-3-yl)-2,3,4,5-tetrahydropyridinium formation at 10 uM by HPLC-MS analysis in presence of KCN and NADPH. To be noted: recombinant enzyme.
Target sequence in this assay (P20815 whole entry, looked up): as the sequence (P20815 whole entry) above

Series [5] addresses T2, Cytochrome P450 3A5. Put plainly: Drug metabolism assessed as human recombinant CYP3A5 in presence of human P450 oxidoreductase and b5-mediated 1-((3S)-1-(1-methyl-3-(1-methyl-5-p-tolyl-1H-pyrazol-4-yl)-1H-pyrazolo[3,4-d]pyrimidin-4-yl)pyrrolidin-3-yl)-2,3,4,5-tetrahydropyridinium formation at 10 uM by HPLC-MS analysis in presence of KCN and NADPH. The series is classed as ADME. As to conditions: recombinant enzyme. A digest of the protocol:
(§2)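 Recombinant CYP3A4 or CYP3A5 (50 pmol/ml final) added, without preincubation, to 10 µM CYP3cide with NADPH (final 1 mM) in 100 mM phosphate pH 7.4. Trapping incubations also held 200 µM KCN or 5 mM GSH (final). Incubated 1 h at 37°C, quenched with acetonitrile, dried, reconstituted. Metabolites analysed by LC/Orbitrap ESI-MS.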
Target sequence in this assay (P20815 whole entry): as above

The target in series [6] is T1, CYP3A5. The experiment in a line: Time dependent inhibition of midazolam 1'-hydroxylase activity of human recombinant CYP3A5 harboring human P450 oxidoreductase and b5 assessed as decrease in enzyme activity at 2 uM preincubated for 30 mins by IC25-shift assay. The series is classed as ADME. As to conditions: recombinant CYP3A5 with human P450 oxidoreductase and b5, probe midazolam (1'-hydroxylation). Put shortly:
as §1

The target in series [7] is T2, Cytochrome P450 3A5. The experiment in a line: Drug metabolism assessed as human recombinant CYP3A5 in presence of human P450 oxidoreductase and b5-mediated (4-(1-methyl-4-((S)-3-(piperidin-1-yl)pyrrolidin-1-yl)-1H-pyrazolo[3,4-d]pyrimidin-3-yl)-5-p-tolyl-1H-pyrazol-1-yl)methanol formation at 10 uM by HPLC-MS analysis in presence of NADPH. Type of series: ADME. To be noted: recombinant enzyme. A digest of the protocol: as §2
Target sequence in this assay (P20815 whole entry): as above

Series [8] addresses T2, Cytochrome P450 3A5. Put plainly: Drug metabolism assessed as human recombinant CYP3A5 in presence of human P450 oxidoreductase and b5-mediated 1-((3S)-1-(1-methyl-3-(1-methyl-5-p-tolyl-1H-pyrazol-4-yl)-1H-pyrazolo[3,4-d]pyrimidin-4-yl)pyrrolidin-3-yl)-2,3,4,5-tetrahydropyridinium formation at 10 uM by HPLC-MS analysis in presence of NADPH. As to conditions: recombinant enzyme. The series is classed as ADME. Put shortly: as §2
Target sequence in this assay (P20815 whole entry): as above

The target of another series is CYP2C8 (Homo sapiens, UniProt P10632). Put plainly: Time dependent inhibition of human CYP2C8 paclitaxel 6alpha-hydroxylase activity assessed as decrease in enzyme activity at 100 uM preincubated for 30 mins by IC25-shift assay. The series is classed as ADME. To be noted: probe paclitaxel (6alpha-hydroxylation). Put shortly:
as §1

A further series relates to CYP3A5*1/*1. Put plainly: Inhibition of CYP3A5*1/*1 in human liver microsomes assessed as midazolam 1'-hydroxylase activity at 0.56 uM after 10 mins. The series is classed as ADME. As to conditions: liver microsomes (CYP3A5*1/*1 genotype), probe midazolam (1'-hydroxylation). Put shortly:
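Genotyped individual HLMs (0.1 mg/ml) preincubated at 37°C with CYP3cide (0–1.3 μM; 10 min in the two-donor study, 5 min in the 30-donor study), with or without 1.3 mM NADPH (N=3). Mixture diluted 20-fold into 23 μM midazolam for 6 min. 1'-OH-midazolam measured. Readout: % of vehicle/no-NADPH control activity.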

The next series concerns the target Cytochrome P450 3A4 (Homo sapiens, UniProt P08684). The experiment in a line: Inhibition of midazolam 1'-hydroxylase activity of human recombinant CYP3A4 harboring human P450 oxidoreductase and b5 assessed as decrease in enzyme activity preincubated for 30 mins by LC-MS/MS analysis. Type of series: ADME. Put shortly: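 Recombinant CYP3A4 with POR and cytochrome b5 was preincubated with inhibitor at 0.050 µM, with or without NADPH (1.3 mM), for 30 min at 37°C (N=2). The mixture was then diluted 10-fold into the probe substrate (about KM) at 37°C and analysed for metabolite. Results are percent decrease in activity versus control.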

T1 sequence (P20815 whole entry): as above
Cytochrome P450 3A4, sequence (P08684 whole entry): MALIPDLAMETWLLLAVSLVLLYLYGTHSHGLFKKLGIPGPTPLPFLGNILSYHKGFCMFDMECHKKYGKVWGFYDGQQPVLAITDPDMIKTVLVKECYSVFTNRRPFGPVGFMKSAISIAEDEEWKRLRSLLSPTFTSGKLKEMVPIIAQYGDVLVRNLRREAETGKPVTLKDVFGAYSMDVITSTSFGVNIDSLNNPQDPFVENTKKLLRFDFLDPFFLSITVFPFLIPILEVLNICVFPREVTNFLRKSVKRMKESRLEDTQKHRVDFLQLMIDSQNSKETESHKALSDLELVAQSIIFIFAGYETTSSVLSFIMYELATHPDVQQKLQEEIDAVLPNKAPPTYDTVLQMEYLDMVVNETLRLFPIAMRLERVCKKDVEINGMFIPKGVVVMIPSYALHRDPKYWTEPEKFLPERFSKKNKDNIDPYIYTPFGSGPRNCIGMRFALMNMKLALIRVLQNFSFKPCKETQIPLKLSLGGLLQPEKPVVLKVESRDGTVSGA
CYP2D6, sequence (P10635 whole entry): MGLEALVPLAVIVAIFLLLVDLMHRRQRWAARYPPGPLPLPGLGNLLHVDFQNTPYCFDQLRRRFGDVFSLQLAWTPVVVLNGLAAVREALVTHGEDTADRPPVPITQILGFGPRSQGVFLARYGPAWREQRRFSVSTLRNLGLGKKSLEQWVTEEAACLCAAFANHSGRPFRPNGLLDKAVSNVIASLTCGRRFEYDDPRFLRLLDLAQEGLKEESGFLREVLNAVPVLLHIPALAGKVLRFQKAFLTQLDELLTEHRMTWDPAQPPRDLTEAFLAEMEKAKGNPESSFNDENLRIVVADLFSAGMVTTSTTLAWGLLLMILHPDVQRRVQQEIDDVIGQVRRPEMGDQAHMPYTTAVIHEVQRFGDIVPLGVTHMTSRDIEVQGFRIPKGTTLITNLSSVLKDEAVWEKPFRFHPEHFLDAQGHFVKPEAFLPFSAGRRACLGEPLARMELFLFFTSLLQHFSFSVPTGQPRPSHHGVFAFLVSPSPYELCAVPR
Cytochrome P450 2C8, sequence (P10632 whole entry, canonical isoform): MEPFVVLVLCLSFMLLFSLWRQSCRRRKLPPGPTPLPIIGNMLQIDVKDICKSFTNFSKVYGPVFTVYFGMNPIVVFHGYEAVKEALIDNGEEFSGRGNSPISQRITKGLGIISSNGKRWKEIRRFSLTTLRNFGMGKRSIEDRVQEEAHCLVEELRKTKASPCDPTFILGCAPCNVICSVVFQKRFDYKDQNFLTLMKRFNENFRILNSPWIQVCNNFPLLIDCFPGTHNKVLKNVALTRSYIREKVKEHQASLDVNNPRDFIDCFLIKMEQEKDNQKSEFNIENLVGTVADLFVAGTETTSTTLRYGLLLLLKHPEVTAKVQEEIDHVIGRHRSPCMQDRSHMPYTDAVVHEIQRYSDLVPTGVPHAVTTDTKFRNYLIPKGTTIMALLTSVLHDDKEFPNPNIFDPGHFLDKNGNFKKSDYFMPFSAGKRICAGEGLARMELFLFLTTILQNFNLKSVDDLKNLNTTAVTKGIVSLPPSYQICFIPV
CYP2C8, sequence (P10632 whole entry): as the sequence (P10632 whole entry, canonical isoform) above
CYP3A7, sequence (P24462 whole entry): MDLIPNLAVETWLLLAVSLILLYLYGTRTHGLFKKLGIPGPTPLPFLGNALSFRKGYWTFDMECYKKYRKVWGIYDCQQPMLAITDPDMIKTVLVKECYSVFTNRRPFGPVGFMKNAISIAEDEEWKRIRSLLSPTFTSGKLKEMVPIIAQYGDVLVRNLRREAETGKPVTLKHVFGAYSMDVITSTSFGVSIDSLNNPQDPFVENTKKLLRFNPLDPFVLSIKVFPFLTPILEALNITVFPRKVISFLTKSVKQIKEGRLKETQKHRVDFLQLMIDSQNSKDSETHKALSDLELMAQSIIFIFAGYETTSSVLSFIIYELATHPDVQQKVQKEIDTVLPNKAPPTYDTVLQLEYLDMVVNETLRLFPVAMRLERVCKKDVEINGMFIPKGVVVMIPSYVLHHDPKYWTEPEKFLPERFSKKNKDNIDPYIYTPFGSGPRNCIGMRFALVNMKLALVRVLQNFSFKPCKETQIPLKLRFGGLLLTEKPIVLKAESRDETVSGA

Broadly, the IC50 is the concentration needed to halve the response being measured. For orientation: inhibition means the percentage by which the read-out fell short of the control. For orientation: fraction unbound means free concentration divided by total concentration. Low values mean extensive binding, high ones weak binding. In general, Ki refers to the equilibrium dissociation constant of an inhibitor or competing ligand from its target. Regarding `Cc1ccc(-c2c(-c3nn(C)c4ncnc(N5CC[C@H](N6CCCCC6)C5)c34)cnn2C)cc1`, the half-inhibitory concentration (IC50) against Cytochrome P450 2C8 is 78 µM; on Cytochrome P450 3A5 [3] it was 71 µM. The inhibition at 30 min, 2 µM turned out to be 71% on CYP3A5 [1] and 61% on CYP3A5 [6]. The fraction unbound in series [2] came to 0.56. Besides, the inhibition at 30 min, 100 µM was determined as 6% at CYP2D6, 15% at CYP3A7 and 13% at CYP2C8. For the same molecule, at CYP3A, the inhibition at 30 min, 1 µM amounted to 47%. For the same molecule, the inhibition at 10 min, 0.56 µM is 0.4% with CYP3A5*1/*3 and 23% with CYP3A5*1/*1. For the same molecule, the Drug metabolism entry at Cytochrome P450 3A5 [4], at Cytochrome P450 3A5 [5], at Cytochrome P450 3A5 [7] and at Cytochrome P450 3A5 [8] was “metabolite_detected” throughout. The Ki at Cytochrome P450 3A4 worked out at 0.12 µM.
